How the values were obtained:
Type in all cases: in vivo, postmenopausal Japanese women
[1] = tested on: urinary cross-linked C-telopeptide of type I collagen (CTX); assay: Bone resorption marker urinary CTX; details: n = 10
Method in brief: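 Urine was collected at baseline (0800 h), at 120, 240, 360 and 720 min after a single s.c. injection, and on mornings of days 2, 4, 6, 8, 11, 13 and 15. Subjects were postmenopausal women aged 60–79 y in a randomised, double-blind, placebo-controlled design. CTX was measured by ELISA (inter-assay CV 2.4–9.0 %), with each participant's samples in one batch. Median and distribution were summarised.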

[2] = tested on: Serum cross-linked N-telopeptide of type I collagen (NTX); assay: Bone resorption marker serum NTX; details: n = 10
Method in brief: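 Serum NTX was measured by ELISA (inter-assay CV 6.9–11.1 %), with all of a participant's samples run together. The trial was a placebo-controlled, double-blind, single-centre study in postmenopausal women aged 60–79 y, each given one s.c. injection after 0800 h baseline sampling. Blood was taken at 15–720 min and on mornings of days 2–15. Baseline median and follow-up distribution were tabulated.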

intact PTH = assay: Serum intact PTH; details: n = 10
Method in brief: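 Intact PTH in serum was measured by electrochemiluminescence immunoassay. Postmenopausal women aged 60–79 y were randomised double-blind to placebo or a single s.c. dose, given at 0800 h straight after baseline sampling. Blood was drawn at 15, 30, 45, 60, 90, 120, 180, 240, 360 and 720 min, then mornings of days 2, 4, 6, 8, 11, 13 and 15. Baseline median and follow-up distribution were reported.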

osteocalcin = assay: Bone formation marker serum osteocalcin; details: n = 10
Method in brief: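 Women aged 60–79 y were randomised double-blind to placebo or one s.c. injection at 0800 h, given after baseline blood. Serum was sampled 15–720 min post-dose, then each morning on days 2, 4, 6, 8, 11, 13 and 15. Osteocalcin was measured by BGP-IRMA (inter-assay CV 4.7–7.6 %), in a single batch per participant. Values were summarised as baseline median and follow-up distribution.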

[3] = tested on: 1,25-Dihydroxy vitamin D (1,25(OH)2D); assay: Serum 1,25; details: n = 10
Method in brief: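 Serum 1,25(OH)2D was measured by radio receptor assay (inter-assay CV 11.3–13.2 %), with each participant's samples in a single batch. Women aged 60–79 y received one s.c. injection or placebo at 0800 h after baseline blood, in a double-blind randomised design. Sampling ran from 15–720 min and on mornings of days 2, 4, 6, 8, 11, 13 and 15. Median baseline and follow-up distribution were tabulated.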

P1NP = assay: Bone formation marker serum P1NP; details: n = 10
Method in brief: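 Randomised, double-blind, placebo-controlled trial in women aged 60–79 y. A single s.c. dose was given at 0800 h after baseline sampling. Serum was drawn 15–720 min post-dose and on mornings of days 2, 4, 6, 8, 11, 13 and 15. P1NP was measured by radioimmunoassay (inter-assay CV 2.7–5.0 %), with each subject's samples in one batch. Median baseline and follow-up distribution were reported.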

[4] = Pharmacokinetics: plasma teriparatide acetate concentration
Method in brief: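 Plasma was sampled before and at 15, 30, 45, 60, 90, 120, 180, 240, 360 and 720 min after one s.c. injection at 0800 h in postmenopausal women. Drug was assayed with a rat PTH IRMA kit (range 10 to 1,000 pg/mL). Cmax, AUClast, AUCinf, Tmax and T1/2 were derived for active-dose recipients only. Concentrations are given as mean ± SD.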

[5] = Safety: adverse events after injection
Method in brief: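 Adverse events were recorded after a single s.c. injection of drug or identical-looking placebo in a randomised, double-blind study of postmenopausal women aged 60–79 y, with 10 per group. Events and abnormal laboratory changes were coded by MedDRA/J version 9.0 by system organ class and preferred term, and classified as adverse drug reactions where applicable. Follow-up lasted until day 15.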

[6] = 4 to 15 days, 28.2 μg single s.c.
[7] = 4 to 15 days, 56.5 μg single s.c.

CC[C@H](C)[C@H](NC(=O)[C@H](CCC(=O)O)NC(=O)[C@H](CO)NC(=O)[C@@H](NC(=O)[C@@H](N)CO)C(C)C)C(=O)N[C@@H](CCC(N)=O)C(=O)N[C@@H](CC(C)C)C(=O)N[C@@H](CCSC)C(=O)N[C@@H](Cc1cnc[nH]1)C(=O)N[C@@H](CC(N)=O)C(=O)N[C@@H](CC(C)C)C(=O)NCC(=O)N[C@@H](CCCCN)C(=O)N[C@@H](Cc1cnc[nH]1)C(=O)N[C@@H](CC(C)C)C(=O)N[C@@H](CC(N)=O)C(=O)N[C@@H](CO)C(=O)N[C@@H](CCSC)C(=O)N[C@@H](CCC(=O)O)C(=O)N[C@@H](CCCN=C(N)N)C(=O)N[C@H](C(=O)N[C@@H](CCC(=O)O)C(=O)N[C@@H](Cc1c[nH]c2ccccc12)C(=O)N[C@@H](CC(C)C)C(=O)N[C@@H](CCCN=C(N)N)C(=O)N[C@@H](CCCCN)C(=O)N[C@@H](CCCCN)C(=O)N[C@@H](CC(C)C)C(=O)N[C@@H](CCC(N)=O)C(=O)N[C@@H](CC(=O)O)C(=O)N[C@H](C(=O)N[C@@H](Cc1cnc[nH]1)C(=O)N[C@@H](CC(N)=O)C(=O)N[C@@H](Cc1ccccc1)C(=O)O)C(C)C)C(C)C [teriparatide]
Urinary CTX, Max ([1]; 2 to 24 h, 28.2 μg single s.c.): 958.0 µg/mmol
Urinary CTX, Median ([1]; 2 to 24 h, 28.2 μg single s.c.): 402.5 µg/mmol
Urinary CTX, Min ([1]; 2 to 24 h, 28.2 μg single s.c.): 192.0 µg/mmol
Urinary CTX, Max ([1]; 2 to 24 h, 56.5 μg single s.c.): 1190.0 µg/mmol
Urinary CTX, Median ([1]; 2 to 24 h, 56.5 μg single s.c.): 508.5 µg/mmol
Urinary CTX, Min ([1]; 2 to 24 h, 56.5 μg single s.c.): 238.0 µg/mmol
Urinary CTX, Max [1, 6]: 655.0 µg/mmol
Urinary CTX, Median [1, 6]: 351.0 µg/mmol
Urinary CTX, Min [1, 6]: 106.0 µg/mmol
Urinary CTX, Max [1, 7]: 972.0 µg/mmol
Urinary CTX, Median [1, 7]: 351.0 µg/mmol
Urinary CTX, Min [1, 7]: 142.0 µg/mmol
Serum NTX, Max ([2]; 2 to 24 h, 28.2 μg single s.c.): 21.7 nM BCE/L
Serum NTX, Median ([2]; 2 to 24 h, 28.2 μg single s.c.): 14.2 nM BCE/L
Serum NTX, Min ([2]; 2 to 24 h, 28.2 μg single s.c.): 9.2 nM BCE/L
Serum NTX, Max ([2]; 2 to 24 h, 56.5 μg single s.c.): 27.7 nM BCE/L
Serum NTX, Median ([2]; 2 to 24 h, 56.5 μg single s.c.): 13.8 nM BCE/L
Serum NTX, Min ([2]; 2 to 24 h, 56.5 μg single s.c.): 7.2 nM BCE/L
Serum NTX, Max [2, 6]: 20.4 nM BCE/L
Serum NTX, Median [2, 6]: 13.2 nM BCE/L
Serum NTX, Min [2, 6]: 7.2 nM BCE/L
Serum NTX, Max [2, 7]: 20.6 nM BCE/L
Serum NTX, Median [2, 7]: 10.7 nM BCE/L
Serum NTX, Min [2, 7]: 7.5 nM BCE/L
Intact-PTH, Max (intact PTH; 2 to 24 h, 28.2 μg single s.c.): 66.0 pg/mL
Intact-PTH, Median (intact PTH; 2 to 24 h, 28.2 μg single s.c.): 34.5 pg/mL
Intact-PTH, Min (intact PTH; 2 to 24 h, 28.2 μg single s.c.): 17.0 pg/mL
Intact-PTH, Max (intact PTH; 2 to 24 h, 56.5 μg single s.c.): 65.0 pg/mL
Intact-PTH, Median (intact PTH; 2 to 24 h, 56.5 μg single s.c.): 35.0 pg/mL
Intact-PTH, Min (intact PTH; 2 to 24 h, 56.5 μg single s.c.): 18.0 pg/mL
Intact-PTH, Max (intact PTH; [6]): 64.0 pg/mL
Intact-PTH, Median (intact PTH; [6]): 45.5 pg/mL
Intact-PTH, Min (intact PTH; [6]): 25.0 pg/mL
Intact-PTH, Max (intact PTH; [7]): 109.0 pg/mL
Intact-PTH, Median (intact PTH; [7]): 49.0 pg/mL
Intact-PTH, Min (intact PTH; [7]): 26.0 pg/mL
Serum osteocalcin, Max (osteocalcin; 2 to 24 h, 28.2 μg single s.c.): 12.7 ng/mL
Serum osteocalcin, Median (osteocalcin; 2 to 24 h, 28.2 μg single s.c.): 7.6 ng/mL
Serum osteocalcin, Min (osteocalcin; 2 to 24 h, 28.2 μg single s.c.): 4.6 ng/mL
Serum osteocalcin, Max (osteocalcin; 2 to 24 h, 56.5 μg single s.c.): 16.7 ng/mL
Serum osteocalcin, Median (osteocalcin; 2 to 24 h, 56.5 μg single s.c.): 7.4 ng/mL
Serum osteocalcin, Min (osteocalcin; 2 to 24 h, 56.5 μg single s.c.): 3.2 ng/mL
Serum osteocalcin, Max (osteocalcin; [6]): 12.2 ng/mL
Serum osteocalcin, Median (osteocalcin; [6]): 8.1 ng/mL
Serum osteocalcin, Min (osteocalcin; [6]): 4.6 ng/mL
Serum osteocalcin, Max (osteocalcin; [7]): 17.9 ng/mL
Serum osteocalcin, Median (osteocalcin; [7]): 7.9 ng/mL
Serum osteocalcin, Min (osteocalcin; [7]): 4.3 ng/mL
1,25(OH)2D, Max ([3]; 2 to 24 h, 28.2 μg single s.c.): 118.0 pg/mL
1,25(OH)2D, Median ([3]; 2 to 24 h, 28.2 μg single s.c.): 67.5 pg/mL
1,25(OH)2D, Min ([3]; 2 to 24 h, 28.2 μg single s.c.): 37.0 pg/mL
1,25(OH)2D, Max ([3]; 2 to 24 h, 56.5 μg single s.c.): 136.0 pg/mL
1,25(OH)2D, Median ([3]; 2 to 24 h, 56.5 μg single s.c.): 70.5 pg/mL
1,25(OH)2D, Min ([3]; 2 to 24 h, 56.5 μg single s.c.): 33.0 pg/mL
1,25(OH)2D, Max [3, 6]: 99.0 pg/mL
1,25(OH)2D, Median [3, 6]: 56.0 pg/mL
1,25(OH)2D, Min [3, 6]: 21.0 pg/mL
1,25(OH)2D, Max [3, 7]: 94.0 pg/mL
1,25(OH)2D, Median [3, 7]: 54.0 pg/mL
1,25(OH)2D, Min [3, 7]: 18.0 pg/mL
Serum P1NP, Max (P1NP; 2 to 24 h, 28.2 μg single s.c.): 77.4 ng/mL
Serum P1NP, Median (P1NP; 2 to 24 h, 28.2 μg single s.c.): 47.4 ng/mL
Serum P1NP, Min (P1NP; 2 to 24 h, 28.2 μg single s.c.): 28.0 ng/mL
Serum P1NP, Max (P1NP; 2 to 24 h, 56.5 μg single s.c.): 101.0 ng/mL
Serum P1NP, Median (P1NP; 2 to 24 h, 56.5 μg single s.c.): 49.1 ng/mL
Serum P1NP, Min (P1NP; 2 to 24 h, 56.5 μg single s.c.): 13.0 ng/mL
Serum P1NP, Max (P1NP; [6]): 80.2 ng/mL
Serum P1NP, Median (P1NP; [6]): 53.5 ng/mL
Serum P1NP, Min (P1NP; [6]): 30.7 ng/mL
Serum P1NP, Max (P1NP; [7]): 118.0 ng/mL
Serum P1NP, Median (P1NP; [7]): 56.9 ng/mL
Serum P1NP, Min (P1NP; [7]): 18.3 ng/mL
Tmax ([4]; female, human, sc): 1 h
AUC(0-inf) ([4]; female, human, sc, 28.2 ug): 0.468 ng·h/mL
AUC(0-inf) ([4]; female, human, sc, 56.5 ug): 0.879 ng·h/mL
AUC(0-t) ([4]; female, human, sc, 56.5 ug): 0.832 ng·h/mL
time after injection at which teriparatide concentration disappeared ([4]; single s.c. injection 28.2 or 56.5 μg): 6 h
Any adverse event ([5]; 28.2 μg single s.c., n = 10): 10 (100) n (%)
Decreased appetite ([5]; 28.2 μg single s.c., n = 10): 1 (10) n (%)
Decreased blood pressure ([5]; 28.2 μg single s.c., n = 10): 1 (10) n (%)
Erythema ([5]; 28.2 μg single s.c., n = 10): 1 (10) n (%)
Muscle spasms ([5]; 28.2 μg single s.c., n = 10): 1 (10) n (%)
Palpitations ([5]; 28.2 μg single s.c., n = 10): 1 (10) n (%)
Positional vertigo ([5]; 28.2 μg single s.c., n = 10): 1 (10) n (%)
Rhinorrhea ([5]; 28.2 μg single s.c., n = 10): 1 (10) n (%)
Somnolence ([5]; 28.2 μg single s.c., n = 10): 1 (10) n (%)
Vomiting ([5]; 28.2 μg single s.c., n = 10): 1 (10) n (%)
Any adverse event ([5]; 56.5 μg single s.c., n = 10): 10 (100) n (%)
Conjunctival hyperemia ([5]; 56.5 μg single s.c., n = 10): 1 (10) n (%)
Decreased appetite ([5]; 56.5 μg single s.c., n = 10): 1 (10) n (%)
Eye pain ([5]; 56.5 μg single s.c., n = 10): 1 (10) n (%)
Headache ([5]; 56.5 μg single s.c., n = 10): 3 (30) n (%)
Hot flashes ([5]; 56.5 μg single s.c., n = 10): 1 (10) n (%)
Nasopharyngitis ([5]; 56.5 μg single s.c., n = 10): 1 (10) n (%)
Nausea ([5]; 56.5 μg single s.c., n = 10): 1 (10) n (%)
Pharynx discomfort ([5]; 56.5 μg single s.c., n = 10): 1 (10) n (%)
Rhinorrhea ([5]; 56.5 μg single s.c., n = 10): 1 (10) n (%)
Somnolence ([5]; 56.5 μg single s.c., n = 10): 5 (50) n (%)
Vomiting ([5]; 56.5 μg single s.c., n = 10): 1 (10) n (%)
severity and outcome of ADRs ([5]; 28.2 and 56.5 μg groups, most ADRs): mild and resolved without intervention
changes in laboratory values before or after administration ([5]; throughout the study duration): no significant changes
